Reference: ChEMBL document CHEMBL1124947, “Cationic antiprotozoal drugs. Trypanocidal activity of 2-(4'-formylphenyl)imidazo[1,2-a]pyridinium guanylhydrazones and related derivatives of quaternary heteroaromatic compounds” (J Med Chem, 1990)

Experiments:
[1] = tested on: Mus musculus; assay: Trypanocidal Activity at I.C.E. value 0.59 when administered perorally.; format: functional
[2] = tested on: Mus musculus; assay: Trypanocidal Activity at I.C.E. value 0.85 when administered subcutaneously.; format: functional
Summary of the method: (§1)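 Mice, in groups of five per dose, were given a standard inoculum of blood-stage T. rhodesiense that is lethal to all untreated controls, then dosed subcutaneously. Usually 11 dose levels were used (2^n × 0.42 mg/kg).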

[3] = tested on: Mus musculus; assay: Trypanocidal Activity at I.C.E. value 0.52 when administered subcutaneously.; format: functional
Summary of the method: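 Blood-stage T. rhodesiense infection came from a standard inoculum lethal to all untreated mice. Drug was given by subcutaneous injection to groups of five mice. Survival beyond 30 days counted as cure. […] Sub-curative doses scored 0, and data were normalized at each dose.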

[4] = tested on: Trypanosoma brucei rhodesiense; assay: In Vitro measurement of inhibition of thymidine uptake in cell culture of Trypanosoma rhodesiense; format: functional; settings: read-out: ID50 (the source's name)
Summary of the method: (§2)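 Parasites harvested from infected rats and incubated 3 h across a drug concentration series, usually 0.1–100 µg/mL. Incorporation of radiolabeled thymidine measured. ID50 is the concentration (µg/mL) producing 50% inhibition.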

[5] = tested on: Trypanosoma brucei rhodesiense; assay: In Vitro measurement of inhibition of leucine uptake in cell culture of Trypanosoma rhodesiense; format: functional; settings: read-out: ID50 (the source's name)
Summary of the method: (§3)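 Trypanosomes harvested from infected rats, cultured 3 h with several concentrations of drug, usually 0.1–100 µg/mL. Radiolabeled L-leucine uptake measured. ID50 is the concentration in µg/mL giving 50% inhibition of incorporation.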

[6] = tested on: Mus musculus; assay: Trypanocidal Activity at I.C.E. value 0.60 when administered perorally.; format: functional
[7] = tested on: Mus musculus; assay: Trypanocidal Activity at I.C.E. value 0.82 when administered subcutaneously.; format: functional; summary of the method: as §1
[8] = tested on: Mus musculus; assay: Fraction of mice that were cured after oral administration at a dose of 53 mg/kg and I.C.E. value of 0.56; format: functional
[9] = tested on: Mus musculus; assay: Fraction of mice that were cured after oral administration at a dose of 6.6 mg/kg and I.C.E. value of 0.56; format: functional
[10] = tested on: Mus musculus; assay: Fraction of mice that were cured after subcutaneous administration at a dose of 0.42 mg/kg and I.C.E. value of 0.82; format: functional
[11] = tested on: Mus musculus; assay: Fraction of mice that were cured after subcutaneous administration at a dose of 0.83 mg/kg and I.C.E. value of 0.82; format: functional
[12] = tested on: Mus musculus; assay: Fraction of mice that were cured after subcutaneous administration at a dose of 1.67 mg/kg and I.C.E. value of 0.82; format: functional
[13] = tested on: Mus musculus; assay: Fraction of mice that were cured after subcutaneous administration at a dose of 106 mg/kg and I.C.E. value of 0.82; format: functional
[14] = tested on: Mus musculus; assay: Fraction of mice that were cured after oral administration at a dose of 26 mg/kg and I.C.E. value of 0.56; format: functional
[15] = tested on: Mus musculus; assay: Fraction of mice that were cured after oral administration at a dose of 3.3 mg/kg and I.C.E. value of 0.56; format: functional
[16] = tested on: Mus musculus; assay: Fraction of mice that were cured after oral administration at a dose of 424 mg/kg and I.C.E. value of 0.56; format: functional
[17] = tested on: Mus musculus; assay: Fraction of mice that were cured after oral administration at a dose of 0.42 mg/kg and I.C.E. value of 0.56; format: functional
[18] = tested on: Mus musculus; assay: Fraction of mice that were cured after oral administration at a dose of 0.83 mg/kg and I.C.E. value of 0.56; format: functional
[19] = tested on: Mus musculus; assay: Trypanocidal Activity at I.C.E. value 0.56 when administered perorally.; format: functional
[20] = tested on: Mus musculus; assay: Fraction of mice that were cured after subcutaneous administration at a dose of 3.3 mg/kg and I.C.E. value of 0.82; format: functional
[21] = tested on: Mus musculus; assay: Fraction of mice that were cured after subcutaneous administration at a dose of 424 mg/kg and I.C.E. value of 0.82; format: functional
[22] = tested on: Mus musculus; assay: Fraction of mice that were cured after subcutaneous administration at a dose of 53 mg/kg and I.C.E. value of 0.82; format: functional
[23] = tested on: Mus musculus; assay: Fraction of mice that were cured after subcutaneous administration at a dose of 6.6 mg/kg and I.C.E. value of 0.82; format: functional
[24] = tested on: Mus musculus; assay: Curative activity of the Compound after oral administration at a dose of 0.42 mg/kg and I.C.E. value of 0.60; format: functional
[25] = tested on: Mus musculus; assay: Curative activity of the Compound after oral administration at a dose of 0.83 mg/kg and I.C.E. value of 0.60; format: functional
[26] = tested on: Mus musculus; assay: Curative activity of the Compound after oral administration at a dose of 1.67 mg/kg and I.C.E. value of 0.60; format: functional
[27] = tested on: Mus musculus; assay: Curative activity of the Compound after oral administration at a dose of 106 mg/kg and I.C.E. value of 0.60; 10/10; format: functional
[28] = tested on: Mus musculus; assay: Curative activity of the Compound after oral administration at a dose of 13 mg/kg and I.C.E. value of 0.60; 10/10; format: functional
[29] = tested on: Mus musculus; assay: Curative activity of the Compound after oral administration at a dose of 212 mg/kg and I.C.E. value of 0.60; 5/5; format: functional
[30] = tested on: Mus musculus; assay: Fraction of mice that were cured after subcutaneous administration at a dose of 13 mg/kg and I.C.E. value of 0.82; format: functional
[31] = tested on: Mus musculus; assay: Fraction of mice that were cured after subcutaneous administration at a dose of 212 mg/kg and I.C.E. value of 0.82; format: functional
[32] = tested on: Mus musculus; assay: Fraction of mice that were cured after subcutaneous administration at a dose of 26 mg/kg and I.C.E. value of 0.82; format: functional
[33] = tested on: Mus musculus; assay: Curative activity of the Compound after Subcutaneous administration at a dose of 0.42 mg/kg and I.C.E. value of 0.82; 8/10; format: functional
[34] = tested on: Mus musculus; assay: Curative activity of the Compound after oral administration at a dose of 53 mg/kg and I.C.E. value of 0.60; 5/5; format: functional
[35] = tested on: Mus musculus; assay: Curative activity of the Compound after oral administration at a dose of 6.6 mg/kg and I.C.E. value of 0.60; 2/5; format: functional
[36] = tested on: Mus musculus; assay: Curative activity of the Compound after Subcutaneous administration at a dose of 0.83 mg/kg and I.C.E. value of 0.82;20/20; format: functional
[37] = tested on: Mus musculus; assay: Curative activity of the Compound after Subcutaneous administration at a dose of 1.67 mg/kg and I.C.E. value of 0.82; 19/20; format: functional
[38] = tested on: Mus musculus; assay: Curative activity of the Compound after Subcutaneous administration at a dose of 106 mg/kg ( T-Toxic) and I.C.E. value of 0.82; 16/20 and 1 toxic; format: ADME, organism-based; design: dose 106 mg/kg, route subcutaneous; settings: in vivo, sc
[39] = tested on: Mus musculus; assay: Curative activity of the Compound after Subcutaneous administration at a dose of 212 mg/kg ( T-Toxic) and I.C.E. value of 0.82; 5/10 and 5 toxic; format: ADME, organism-based; design: dose 212 mg/kg, route subcutaneous; settings: in vivo, sc
[40] = tested on: Mus musculus; assay: Curative activity of the Compound after Subcutaneous administration at a dose of 26 mg/kg and I.C.E. value of 0.82; […]; format: functional
[41] = tested on: Mus musculus; assay: Curative activity of the Compound after Subcutaneous administration at a dose of 3.3 mg/kg and I.C.E. value of 0.82; 10/10; format: functional
[42] = tested on: Mus musculus; assay: Curative activity of the Compound after Subcutaneous administration at a dose of 424 mg/kg ( T-Toxic)and I.C.E. value of 0.82; 4/20 and 16 toxic; format: ADME, organism-based; design: dose 424 mg/kg, route subcutaneous; settings: in vivo, sc
[43] = tested on: Mus musculus; assay: Curative activity of the Compound after Subcutaneous administration at a dose of 53 mg/kg and I.C.E. value of 0.82; […]; format: functional
[44] = tested on: Mus musculus; assay: Curative activity of the Compound after Subcutaneous administration at a dose of 53 mg/kg and I.C.E. value of 0.82; 9/10; format: functional
[45] = tested on: Mus musculus; assay: Fraction of mice that were cured after oral administration at a dose of 1.67 mg/kg and I.C.E. value of 0.56; format: functional
[46] = tested on: Mus musculus; assay: Fraction of mice that were cured after oral administration at a dose of 106 mg/kg and I.C.E. value of 0.56; format: functional
[47] = tested on: Mus musculus; assay: Fraction of mice that were cured after oral administration at a dose of 13 mg/kg and I.C.E. value of 0.56; format: functional
[48] = tested on: Mus musculus; assay: Fraction of mice that were cured after oral administration at a dose of 212 mg/kg and I.C.E. value of 0.56; format: functional
[49] = tested on: Mus musculus; assay: Curative activity of the Compound after oral administration at a dose of 26 mg/kg and I.C.E. value of 0.60; 15/15; format: functional
[50] = tested on: Mus musculus; assay: Curative activity of the Compound after oral administration at a dose of 3.3 mg/kg and I.C.E. value of 0.60;1/5; format: functional
[51] = tested on: Mus musculus; assay: Curative activity of the Compound after oral administration at a dose of 424 mg/kg and I.C.E. value of 0.60; 10/10; format: functional
[52] = tested on: Trypanosoma brucei rhodesiense; assay: In Vitro measurement of inhibition of Leucine uptake in cell culture of Trypanosoma rhodesiense.; format: functional; settings: read-out: ID50 (the source's name); summary of the method: as §3
[53] = tested on: Trypanosoma brucei rhodesiense; assay: In Vitro measurement of inhibition of thymidine uptake in cell culture of Trypanosoma rhodesiense.; format: functional; settings: read-out: ID50 (the source's name); summary of the method: as §2
[54] = tested on: Mus musculus; assay: Trypanocidal Activity at I.C.E. value 0.20 when administered subcutaneously.; format: functional
[55] = tested on: Mus musculus; assay: Trypanocidal Activity at I.C.E. value 0.36 when administered perorally.; format: functional

C[n+]1c(-c2ccc(/C=N/NC(=N)NO)cc2)cn2ccccc21.Cc1ccc(S(=O)(=O)O)cc1.Cc1ccc(S(=O)(=O)[O-])cc1
CD50 [1]: 6.6 mg/kg | CD50 [2]: 0.8 mg/kg

CNC(=N)N/N=C/c1ccc(-c2cn3ccsc3[n+]2C)cc1.I.[I-]
CD50 [3]: 0.4 mg/kg | IC50 [4]: 1.5 µg/mL | IC50 [5]: 1.2 µg/mL | CD50 [6]: 6.6 mg/kg

Cc1ccc(S(=O)(=O)O)cc1.Cc1ccc(S(=O)(=O)[O-])cc1.Cc1ccc2n(c1)cc(-c1ccc(/C=N/NC(=N)N)cc1)[n+]2C
CD50 [7]: 0.2 mg/kg | Fraction cured [8]: 1 | Fraction cured [9]: 0.4 | Fraction cured [10]: 0.8 | Fraction cured [11]: 1 | Fraction cured [12]: 0.95 | Fraction cured [13]: 0.8 | Fraction cured [14]: 1 | Fraction cured [15]: 0.2 | Fraction cured [16]: 1 | Fraction cured [17]: 0 | Fraction cured [18]: 0 | CD50 [19]: 6.6 mg/kg | Fraction cured [20]: 1 | Fraction cured [21]: 0.2 | Fraction cured [22]: 0.9 | Fraction cured [23]: 1 | Survivors [24]: 0 | Survivors [25]: 0 | Survivors [26]: 0 | Survivors [27]: 10 | Survivors [28]: 10 | Survivors [29]: 5 | Fraction cured [30]: 1 | Fraction cured [31]: 0.5 | Fraction cured [32]: 0.97 | Survivors [33]: 8 | Survivors [34]: 5 | Survivors [35]: 2 | Survivors [36]: 20 | Survivors [37]: 19 | Survivors [38]: 16 | Survivors [39]: 5 | Survivors [40]: 29 | Survivors [41]: 10 | Survivors [42]: 4 | Survivors [43]: 9 | Survivors [44]: 9 | Fraction cured [45]: 0 | Fraction cured [46]: 1 | Fraction cured [47]: 1 | Fraction cured [48]: 1 | Survivors [49]: 15 | Survivors [50]: 1 | Survivors [51]: 10 | IC50 [52]: 0.5 µg/mL | IC50 [53]: 0.4 µg/mL

Br.CN(C)C(=N)N/N=C/c1ccc(-c2c([N+](=O)[O-])n3ccccc3[n+]2C)cc1.[Br-]
CD50 [54]: 0.8 mg/kg | CD50 [55]: 53 mg/kg
